Assay results from ChEMBL document CHEMBL4414600, “Discovery of a Furanopyrimidine-Based Epidermal Growth Factor Receptor Inhibitor (DBPR112) as a Clinical Candidate for the Treatment of Non-Small Cell Lung Cancer” (J Med Chem, 2019).

What was measured:
NCI-H1975 [1] = conditions: Homo sapiens, at 312.5 to 20000 nM
[2] = target: T1, Tyrosine-protein kinase JAK3 (Homo sapiens) (UniProt P52333); assay: Binding affinity to wild-type human partial length JAK3 JH1 catalytic domain (I781 to S1124 residues) expressed in mammalian expression system assessed as residual binding level at 10000 nM by Kinomescan method relative to control
T1 sequence (whole entry): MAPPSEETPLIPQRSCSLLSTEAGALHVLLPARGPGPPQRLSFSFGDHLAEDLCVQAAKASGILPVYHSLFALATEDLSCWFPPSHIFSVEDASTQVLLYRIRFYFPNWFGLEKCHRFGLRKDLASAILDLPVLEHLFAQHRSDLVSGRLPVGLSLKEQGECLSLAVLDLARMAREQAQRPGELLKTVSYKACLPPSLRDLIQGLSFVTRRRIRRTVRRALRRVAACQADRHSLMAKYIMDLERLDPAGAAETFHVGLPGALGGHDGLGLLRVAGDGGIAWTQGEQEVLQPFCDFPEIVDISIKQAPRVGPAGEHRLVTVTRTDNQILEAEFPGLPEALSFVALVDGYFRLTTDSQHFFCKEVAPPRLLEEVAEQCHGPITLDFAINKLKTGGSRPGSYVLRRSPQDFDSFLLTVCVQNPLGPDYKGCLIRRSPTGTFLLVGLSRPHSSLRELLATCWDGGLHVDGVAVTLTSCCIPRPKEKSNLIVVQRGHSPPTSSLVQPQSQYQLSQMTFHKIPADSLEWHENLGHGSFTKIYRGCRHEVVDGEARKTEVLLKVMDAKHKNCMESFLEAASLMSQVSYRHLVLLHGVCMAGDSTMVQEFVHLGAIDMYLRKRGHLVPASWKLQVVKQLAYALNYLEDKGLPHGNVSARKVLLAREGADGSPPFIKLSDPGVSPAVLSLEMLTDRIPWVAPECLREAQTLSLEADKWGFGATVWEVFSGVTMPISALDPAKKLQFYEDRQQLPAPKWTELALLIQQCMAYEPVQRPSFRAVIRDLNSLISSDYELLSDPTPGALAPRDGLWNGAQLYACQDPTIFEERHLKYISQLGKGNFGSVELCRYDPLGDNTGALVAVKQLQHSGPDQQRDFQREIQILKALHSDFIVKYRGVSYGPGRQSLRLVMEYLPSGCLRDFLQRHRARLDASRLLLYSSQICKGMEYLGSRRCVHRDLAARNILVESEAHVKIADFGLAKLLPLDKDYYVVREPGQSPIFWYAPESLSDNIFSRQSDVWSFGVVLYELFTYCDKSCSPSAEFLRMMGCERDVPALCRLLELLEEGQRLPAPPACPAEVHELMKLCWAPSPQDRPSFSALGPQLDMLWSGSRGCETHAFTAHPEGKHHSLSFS
Summary of the method: (§1)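 KINOMEscan competition-binding profiling at a single concentration of 10,000 nM across a panel that included 395 non-mutant kinases. Binding is read out as percent of control. Kinases with less than 10% of control were counted as hits for the S(10) selectivity score, which is the number of non-mutant hits divided by the number of non-mutant kinases tested.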

[3] = Tmax in rat at 23.6 mg/kg, po; type: ADME, organism-based; conditions: in vivo
Summary of the method: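 Rat pharmacokinetics: single IV injection at 5 mg/kg or oral dosing at 20 mg/kg (23.6 mg/kg oral for one compound). Plasma parameters t1/2, CL, Vss, AUC(0-inf), Cmax, Tmax and oral bioavailability F were derived from the concentration–time profiles.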

NCI-H1975 [4] = assay: Antitumor activity against human NCI-H1975 cells xenografted in nude BALB/c mouse assessed as inhibition of tumor growth at 50 mg/kg, po QD for 15 days relative to control; type: functional
Summary of the method: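 H1975 cells were grown in RPMI1640 with 10% heat-inactivated FBS at 37 °C, 5% CO2, and passaged by trypsin-EDTA. 5x10^6 cells in 0.1 ml PBS were injected subcutaneously at the right flank of BALB/c nude mice. Oral QD dosing for 15 days began at a mean tumor size of 147 mm³, n = 5 per group.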

in vivo = conditions: rat, po, 23.6 mg/kg
[5] = Inhibition of GST-tagged human HER2 V777_G778insCG mutant mutant using poly(Glu, Tyr) 4:1 substrate incubated for 120 mins by kinase-Glo plus luminescent kinase assay
[6] = target: STE20-like serine/threonine-protein kinase (Homo sapiens) (UniProt Q9H2G2); assay: Binding affinity to wild-type human partial length SLK (S14 to A307 residues) expressed in bacterial expression system assessed as residual binding level at 10000 nM by Kinomescan method relative to control
Summary of the method: (§2)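 KINOMEScan competition binding panel run at 10,000 nM compound, with results expressed as percent of control binding. S(10) is the fraction of non-mutant kinases below 10% of control, out of 395 tested.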

HCC827 = assay: Cytotoxicity in human HCC827 cells assessed as reduction in cell viability incubated for 96 hrs by MTS method; type: functional
[7] = target: Receptor tyrosine-protein kinase erbB-2 (Homo sapiens) (UniProt P04626); assay: Binding affinity to wild-type human partial length ERBB2 (K646 to V1225 residues) expressed in mammalian expression system assessed as residual binding level at 10000 nM by Kinomescan method relative to control
Summary of the method: as §1

[8] = target: T2, Cytoplasmic tyrosine-protein kinase BMX (Homo sapiens) (UniProt P51813); assay: Binding affinity to wild-type human full length BMX (M1 to H675 residues) expressed in bacterial expression system assessed as residual binding level at 10000 nM by Kinomescan method relative to control
T2 sequence (whole entry): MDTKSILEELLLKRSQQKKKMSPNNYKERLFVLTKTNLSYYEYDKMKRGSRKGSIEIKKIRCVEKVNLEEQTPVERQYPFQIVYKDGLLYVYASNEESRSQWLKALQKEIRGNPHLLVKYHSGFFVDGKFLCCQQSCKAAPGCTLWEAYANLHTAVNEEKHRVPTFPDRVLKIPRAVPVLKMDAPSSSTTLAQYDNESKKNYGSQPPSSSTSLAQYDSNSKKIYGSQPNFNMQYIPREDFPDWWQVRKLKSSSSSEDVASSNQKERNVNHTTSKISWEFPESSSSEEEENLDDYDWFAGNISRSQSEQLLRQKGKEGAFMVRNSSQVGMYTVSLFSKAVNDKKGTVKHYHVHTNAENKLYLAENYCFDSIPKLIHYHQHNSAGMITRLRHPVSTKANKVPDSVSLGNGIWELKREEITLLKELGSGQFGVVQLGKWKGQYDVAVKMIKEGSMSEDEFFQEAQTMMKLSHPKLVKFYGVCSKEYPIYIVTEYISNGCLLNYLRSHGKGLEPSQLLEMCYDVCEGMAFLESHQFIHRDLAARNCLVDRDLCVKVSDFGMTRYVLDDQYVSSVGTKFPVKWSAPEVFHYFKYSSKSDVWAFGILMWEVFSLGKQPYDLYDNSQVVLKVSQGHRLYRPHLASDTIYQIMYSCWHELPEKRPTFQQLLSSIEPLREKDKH
Summary of the method: as §2

Chain of STE20-like serine/threonine-protein kinase (Homo sapiens) (Q9H2G2 whole entry, looked up, the tested form may be a part): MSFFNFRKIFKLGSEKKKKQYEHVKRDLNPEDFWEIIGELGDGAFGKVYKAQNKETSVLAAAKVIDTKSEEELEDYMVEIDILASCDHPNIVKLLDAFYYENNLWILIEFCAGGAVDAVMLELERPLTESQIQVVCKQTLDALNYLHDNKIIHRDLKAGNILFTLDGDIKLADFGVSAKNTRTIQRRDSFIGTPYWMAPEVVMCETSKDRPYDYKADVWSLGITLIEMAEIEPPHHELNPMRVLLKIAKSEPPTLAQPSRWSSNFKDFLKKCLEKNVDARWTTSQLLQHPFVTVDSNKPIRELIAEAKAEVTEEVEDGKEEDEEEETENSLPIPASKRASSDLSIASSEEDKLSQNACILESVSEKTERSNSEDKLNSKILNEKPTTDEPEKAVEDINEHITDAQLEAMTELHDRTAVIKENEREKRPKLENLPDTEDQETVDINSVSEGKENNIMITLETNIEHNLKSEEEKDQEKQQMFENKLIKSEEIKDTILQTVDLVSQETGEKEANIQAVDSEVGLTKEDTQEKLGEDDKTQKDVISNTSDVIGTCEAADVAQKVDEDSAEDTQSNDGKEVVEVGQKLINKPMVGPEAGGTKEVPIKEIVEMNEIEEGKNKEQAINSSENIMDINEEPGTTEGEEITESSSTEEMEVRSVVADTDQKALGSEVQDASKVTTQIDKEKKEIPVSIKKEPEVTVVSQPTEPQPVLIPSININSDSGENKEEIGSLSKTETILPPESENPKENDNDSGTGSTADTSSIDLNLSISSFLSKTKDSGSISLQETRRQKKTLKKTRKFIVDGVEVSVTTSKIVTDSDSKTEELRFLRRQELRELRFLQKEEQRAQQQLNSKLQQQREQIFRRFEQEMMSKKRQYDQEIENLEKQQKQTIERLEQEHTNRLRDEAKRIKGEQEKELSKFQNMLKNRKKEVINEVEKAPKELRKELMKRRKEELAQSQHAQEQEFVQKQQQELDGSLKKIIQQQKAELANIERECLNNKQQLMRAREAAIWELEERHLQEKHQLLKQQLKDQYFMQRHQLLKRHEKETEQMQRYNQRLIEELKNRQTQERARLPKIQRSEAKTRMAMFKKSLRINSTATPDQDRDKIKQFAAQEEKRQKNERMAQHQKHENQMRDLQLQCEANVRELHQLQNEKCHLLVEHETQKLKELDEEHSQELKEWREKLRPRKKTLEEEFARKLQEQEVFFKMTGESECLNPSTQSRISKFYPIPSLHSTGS
Chain of Receptor tyrosine-protein kinase erbB-2 (Homo sapiens) (P04626 whole entry, the tested form may be a part): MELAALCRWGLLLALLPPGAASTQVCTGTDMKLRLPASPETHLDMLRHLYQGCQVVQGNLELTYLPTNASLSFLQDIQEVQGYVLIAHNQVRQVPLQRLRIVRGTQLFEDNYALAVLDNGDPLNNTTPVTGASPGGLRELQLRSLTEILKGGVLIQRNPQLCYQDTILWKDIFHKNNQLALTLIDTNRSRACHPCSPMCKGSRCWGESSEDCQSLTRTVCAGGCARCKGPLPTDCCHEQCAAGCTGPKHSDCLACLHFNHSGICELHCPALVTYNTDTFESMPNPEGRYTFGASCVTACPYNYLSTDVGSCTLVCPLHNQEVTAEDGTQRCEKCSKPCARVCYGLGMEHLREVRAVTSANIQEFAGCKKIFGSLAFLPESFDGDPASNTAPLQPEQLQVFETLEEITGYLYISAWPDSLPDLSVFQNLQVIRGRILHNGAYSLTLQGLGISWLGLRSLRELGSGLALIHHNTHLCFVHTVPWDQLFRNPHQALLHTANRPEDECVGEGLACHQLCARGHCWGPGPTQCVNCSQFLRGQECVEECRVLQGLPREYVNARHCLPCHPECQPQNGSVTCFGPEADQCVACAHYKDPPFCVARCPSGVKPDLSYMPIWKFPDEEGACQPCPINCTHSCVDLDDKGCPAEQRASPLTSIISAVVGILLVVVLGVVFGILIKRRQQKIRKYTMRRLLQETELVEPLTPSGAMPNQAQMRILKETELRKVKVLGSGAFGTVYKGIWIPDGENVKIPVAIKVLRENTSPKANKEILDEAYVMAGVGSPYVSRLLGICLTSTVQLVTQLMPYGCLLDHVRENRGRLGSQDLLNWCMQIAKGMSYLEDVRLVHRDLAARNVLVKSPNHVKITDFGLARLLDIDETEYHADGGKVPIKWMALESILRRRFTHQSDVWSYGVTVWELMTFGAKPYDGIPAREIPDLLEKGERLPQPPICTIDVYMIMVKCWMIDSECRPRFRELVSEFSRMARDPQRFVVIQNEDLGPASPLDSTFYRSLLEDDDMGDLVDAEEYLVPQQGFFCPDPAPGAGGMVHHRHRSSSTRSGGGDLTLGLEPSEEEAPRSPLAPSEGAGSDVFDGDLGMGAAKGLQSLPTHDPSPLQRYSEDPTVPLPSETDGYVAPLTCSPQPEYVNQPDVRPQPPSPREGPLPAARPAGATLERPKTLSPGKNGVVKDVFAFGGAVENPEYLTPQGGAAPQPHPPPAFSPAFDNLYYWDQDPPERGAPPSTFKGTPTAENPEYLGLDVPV

**Q.** Which results are given for `CN(C)C/C=C/C(=O)Nc1cccc(-c2c(-c3ccccc3)oc3ncnc(N[C@H](CO)c4ccccc4)c23)c1`?
**A.** inhibition (NCI-H1975 [1]): Dose-dependent effect; Activity [2]: 0%; Tmax [3]: 3.3 h; TGI (NCI-H1975 [4]): 34%; AUC(0-inf) (in vivo): 2980 ng·h/mL; IC50 [5]: 0.203 nM; Activity [6]: < 10%; CC50 (HCC827): 25 nM; Activity [7]: 0%; Activity [8]: 4.8%
